Laboratory results as given in ChEMBL document CHEMBL1641602, “Quinolones as HCV NS5B polymerase inhibitors” (Bioorg Med Chem Lett, 2011).

System: RNA-directed RNA polymerase (Hepacivirus hominis), O39930 [M423F]
Assay: Inhibition of HCV 1b BK NS5B polymerase NNI-2 allosteric site M423F mutant by scintillation proximity assay relative to wild-type
Settings: Hepatitis C virus (isolate BK); call rule not given here
In short: (§1)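 SPA polymerase assay at 22 °C: 50 nM genotype 1b BK NS5B (C-terminal 21-residue deletion), mutant and wild-type, preincubated with inhibitor in pH 7.5 Tris buffer with MgCl2, DTT, KCl, BSA and 5% DMSO. Started with [3H]UTP, 1 µM UTP, biotinylated oligo(rU12) and poly(rA); stopped at 120 min with streptavidin SPA beads, then CsCl, then counted. Fold-change in inhibition over wild-type.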

Chain of RNA-directed RNA polymerase (Hepacivirus hominis), O39930 [M423F] (O39930 entry or part of it M423F): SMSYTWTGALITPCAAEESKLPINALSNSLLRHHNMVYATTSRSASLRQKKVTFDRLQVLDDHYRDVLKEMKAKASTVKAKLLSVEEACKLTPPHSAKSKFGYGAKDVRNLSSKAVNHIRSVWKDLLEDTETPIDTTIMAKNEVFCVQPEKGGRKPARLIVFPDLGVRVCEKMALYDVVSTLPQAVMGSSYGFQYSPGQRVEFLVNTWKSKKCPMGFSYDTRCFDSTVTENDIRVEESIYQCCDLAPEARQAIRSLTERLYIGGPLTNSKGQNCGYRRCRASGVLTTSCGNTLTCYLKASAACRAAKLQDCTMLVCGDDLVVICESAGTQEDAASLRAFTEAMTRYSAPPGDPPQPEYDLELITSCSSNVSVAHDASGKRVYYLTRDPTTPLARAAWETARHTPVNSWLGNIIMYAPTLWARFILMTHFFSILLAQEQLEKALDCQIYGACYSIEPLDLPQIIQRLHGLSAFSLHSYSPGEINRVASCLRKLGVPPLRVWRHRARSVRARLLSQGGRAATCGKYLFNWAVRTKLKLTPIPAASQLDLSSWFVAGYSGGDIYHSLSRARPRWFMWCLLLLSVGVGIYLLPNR

Row | Structure (SMILES) | fold change (FC)
1 | COc1cc2c(=O)c(C(=O)c3ccc(C)cc3)cn(Cc3ccc(C(C)C)cc3)c2cc1OC | > 200

System: RNA-directed RNA polymerase (Hepacivirus hominis), O39930 [P495L]
Sequence (O39930 entry or part of it P495L): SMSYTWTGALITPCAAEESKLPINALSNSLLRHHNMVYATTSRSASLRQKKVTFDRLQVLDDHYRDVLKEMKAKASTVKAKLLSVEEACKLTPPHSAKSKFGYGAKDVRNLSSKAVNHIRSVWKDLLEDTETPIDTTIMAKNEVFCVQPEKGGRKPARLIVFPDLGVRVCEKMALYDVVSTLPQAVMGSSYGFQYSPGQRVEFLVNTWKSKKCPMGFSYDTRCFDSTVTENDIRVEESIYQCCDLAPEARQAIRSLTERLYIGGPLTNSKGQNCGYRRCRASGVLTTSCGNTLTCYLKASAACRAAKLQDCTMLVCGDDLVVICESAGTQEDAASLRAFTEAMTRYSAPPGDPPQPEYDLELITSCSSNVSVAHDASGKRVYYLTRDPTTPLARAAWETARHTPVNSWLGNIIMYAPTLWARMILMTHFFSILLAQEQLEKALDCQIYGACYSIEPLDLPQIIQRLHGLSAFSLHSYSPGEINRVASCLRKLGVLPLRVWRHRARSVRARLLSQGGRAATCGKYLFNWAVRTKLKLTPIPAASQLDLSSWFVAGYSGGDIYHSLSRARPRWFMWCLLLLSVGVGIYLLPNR
Assay: Inhibition of HCV 1b BK NS5B polymerase NNI-1 allosteric site P495L mutant by scintillation proximity assay relative to wild-type
Settings: Hepatitis C virus (isolate BK)
In short: as §1

Row | Structure (SMILES) | fold change (FC)
2 | COc1cc2c(=O)c(C(=O)c3ccc(C)cc3)cn(Cc3ccc(C(C)C)cc3)c2cc1OC | 1

System: Hepatitis C virus
Assay: Antiviral activity against HCV 1b infected in human HuH7 cells assessed as total viral RNA level after 48 hrs by RT-qPCR analysis
Format: functional, organism-based, Hepacivirus hominis, genotype 1b, Huh-7
Settings: Hepatitis C virus, genotype 1b, Huh-7, 48 h; read-out: EC50
In short: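 Huh7/Clone A genotype 1b replicon cells, seeded at 40,000 per well in growth medium without G418, incubated overnight at 37 °C, 5% CO2. Compounds serially diluted in DMSO (final 0.5%), seven concentrations in triplicate, 48 h at 37 °C. Total RNA extracted and replicon RNA quantified by TaqMan RT-qPCR, normalized to untreated cells (100%).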

Row | Structure (SMILES) | EC50
3 | COc1cc2c(=O)c(C(=O)c3ccc(C)cc3)cn(Cc3ccc(C(C)C)cc3)c2cc1OC | 11.7 µM
4 | O=C(OCc1ccc(Cl)cc1)c1cn(Cc2ccc(Cl)cc2)c2cc(N3CCNCC3)c(F)cc2c1=O | 0.12 µM
5 | COc1cc2c(=O)c(C(=O)c3ccc(C)cc3)cn(Cc3ccc(S(N)(=O)=O)cc3)c2cc1OC | > 50 µM
6 | CCOC(=O)c1cn(Cc2ccc(Cl)cc2)c2cc(OC)c(OC)cc2c1=O | > 15 µM
7 | COc1cc2c(=O)c(C(=O)c3ccc(C)cc3)cn(Cc3ccc(Cl)cc3)c2cc1OC | 11.7 µM
8 | COc1cc2c(=O)c(C(=O)c3ccc(C)cc3)cn(Cc3ccc(C(F)(F)F)cc3F)c2cc1OC | > 12 µM
9 | COc1cc2c(=O)c(C(=O)OCc3cccc(C)c3)cn(Cc3ccc(C(F)(F)F)cc3F)c2cc1OC | 1.2 µM
10 | COc1cc2c(=O)c(C(=O)OCc3ccc(C)cc3)cn(Cc3ccc(C(F)(F)F)cc3F)c2cc1OC | 0.23 µM
11 | COc1cc2c(=O)c(C(=O)c3ccc(C)cc3)cn(Cc3ccc(S(C)(=O)=O)cc3)c2cc1OC | 25.3 µM
12 | COc1cc2c(=O)c(C(=O)OCc3ccccc3C)cn(Cc3ccc(C(F)(F)F)cc3F)c2cc1OC | 0.71 µM
13 | COc1cc2c(=O)c(C(=O)OCc3ccc(Cl)cc3)cn(Cc3ccc(Cl)cc3)c2cc1OC | 1.2 µM
14 | COc1cc2c(=O)c(C(=O)c3ccc(C)cc3)cn(Cc3ccc(C(C)(C)C)cc3)c2cc1OC | 9.5 µM
15 | COc1cc2c(=O)c(C(=O)c3ccc(C)cc3)cn(CC3CCCCC3)c2cc1OC | 38 µM
16 | O=C(OCc1ccc(Cl)cc1)c1cn(Cc2ccc(Cl)cc2)c2cc(N3CCOCC3)c(F)cc2c1=O | 1.7 µM

Same assay, conditions: huh-7

Row | Structure (SMILES) | EC50
17 | CN1CCN(c2cc3c(cc2F)c(=O)c(NC(=O)NCc2ccc(Cl)cc2)cn3Cc2ccc(Cl)cc2)CC1 | Not Active
18 | COc1cc2c(=O)c(C(=O)c3ccc(C)cc3)cn(CC3CC3)c2cc1OC | Not Active
19 | COc1cc2c(=O)c(C(=O)c3ccc(C)cc3)cn(Cc3ccc(N)cc3)c2cc1OC | Not Active
20 | COc1cc2c(=O)c(C(=O)c3ccc(C)cc3)cn(Cc3ccccc3)c2cc1OC | Not Active
21 | COc1cc2c(=O)c(C(=O)c3ccc(C)cc3)cn(CCc3ccccc3)c2cc1OC | Not Active
22 | COc1cc2c(=O)c(COCc3ccc(Cl)cc3)cn(Cc3ccccc3)c2cc1OC | Not Active
23 | O=C(NCc1ccc(Cl)cc1)c1cn(Cc2ccc(Cl)cc2)c2cc(N3CCOCC3)c(F)cc2c1=O | Not Active
24 | CN1CCN(c2cc3c(cc2F)c(=O)c(NC(=O)NCc2ccccc2)cn3Cc2ccccc2)CC1 | Not Active
25 | CN1CCN(c2cc3c(cc2F)c(=O)c(NC(=O)Cc2ccccc2)cn3Cc2ccc(Cl)cc2)CC1 | Not Active
26 | COc1cc2c(=O)c(C(=O)c3ccc(C)cc3)cn(Cc3ccc(Cl)c(Cl)c3)c2cc1OC | Not Active
27 | COc1cc2c(=O)c(S(=O)(=O)CCc3ccc(Cl)cc3)cn(Cc3ccccc3)c2cc1OC | Not Active
28 | COc1cc2c(=O)c(C(=O)c3ccc(C)cc3)cn(CCCc3ccccc3)c2cc1OC | Not Active
29 | CN(Cc1ccc(Cl)cc1)C(=O)c1cn(Cc2ccc(Cl)cc2)c2cc(N3CCOCC3)c(F)cc2c1=O | Not Active
30 | CN1CCN(c2cc3c(cc2F)c(=O)c(NC(=O)Cc2ccc(Cl)cc2)cn3Cc2ccccc2)CC1 | Not Active

System: Hepatitis C virus
Assay: Antiviral activity against HCV 1a infected in human HuH7 cells assessed as total viral RNA level after 48 hrs by RT-qPCR analysis
Format: functional, organism-based, Hepacivirus hominis
Settings: subtype 1a, Huh-7, 48 h

Row | Structure (SMILES) | EC50
31 | O=C(OCc1ccc(Cl)cc1)c1cn(Cc2ccc(Cl)cc2)c2cc(N3CCNCC3)c(F)cc2c1=O | 0.41 µM

System: not listed separately
Assay: Cytotoxicity against human HuH7 cells
Format: cell-based, Huh-7
Settings: HuH7 cells, read-out: GI50

Row | Structure (SMILES) | GI50
32 | COc1cc2c(=O)c(C(=O)c3ccc(C)cc3)cn(Cc3ccc(C(C)C)cc3)c2cc1OC | 15.5 µM
33 | O=C(OCc1ccc(Cl)cc1)c1cn(Cc2ccc(Cl)cc2)c2cc(N3CCNCC3)c(F)cc2c1=O | 1.1 µM
34 | COc1cc2c(=O)c(C(=O)c3ccc(C)cc3)cn(Cc3ccc(S(N)(=O)=O)cc3)c2cc1OC | > 25 µM
35 | CCOC(=O)c1cn(Cc2ccc(Cl)cc2)c2cc(OC)c(OC)cc2c1=O | > 15 µM
36 | COc1cc2c(=O)c(C(=O)c3ccc(C)cc3)cn(Cc3ccc(Cl)cc3)c2cc1OC | 15.5 µM
37 | COc1cc2c(=O)c(C(=O)c3ccc(C)cc3)cn(Cc3ccc(C(F)(F)F)cc3F)c2cc1OC | > 25 µM
38 | COc1cc2c(=O)c(C(=O)OCc3cccc(C)c3)cn(Cc3ccc(C(F)(F)F)cc3F)c2cc1OC | 7.3 µM
39 | COc1cc2c(=O)c(C(=O)OCc3ccc(C)cc3)cn(Cc3ccc(C(F)(F)F)cc3F)c2cc1OC | 20 µM
40 | COc1cc2c(=O)c(C(=O)c3ccc(C)cc3)cn(Cc3ccc(S(C)(=O)=O)cc3)c2cc1OC | > 50 µM
41 | COc1cc2c(=O)c(C(=O)OCc3ccccc3C)cn(Cc3ccc(C(F)(F)F)cc3F)c2cc1OC | 31 µM
42 | COc1cc2c(=O)c(C(=O)OCc3ccc(Cl)cc3)cn(Cc3ccc(Cl)cc3)c2cc1OC | 28.3 µM
43 | COc1cc2c(=O)c(C(=O)c3ccc(C)cc3)cn(Cc3ccc(C(C)(C)C)cc3)c2cc1OC | > 25 µM
44 | COc1cc2c(=O)c(C(=O)c3ccc(C)cc3)cn(CC3CCCCC3)c2cc1OC | 22 µM
45 | O=C(OCc1ccc(Cl)cc1)c1cn(Cc2ccc(Cl)cc2)c2cc(N3CCOCC3)c(F)cc2c1=O | > 12 µM

Same assay, conditions: huh-7

Row | Structure (SMILES) | GI50
46 | CN1CCN(c2cc3c(cc2F)c(=O)c(NC(=O)NCc2ccc(Cl)cc2)cn3Cc2ccc(Cl)cc2)CC1 | Not Active
47 | COc1cc2c(=O)c(C(=O)c3ccc(C)cc3)cn(CC3CC3)c2cc1OC | Not Active
48 | COc1cc2c(=O)c(C(=O)c3ccc(C)cc3)cn(Cc3ccc(N)cc3)c2cc1OC | Not Active
49 | COc1cc2c(=O)c(C(=O)c3ccc(C)cc3)cn(Cc3ccccc3)c2cc1OC | Not Active
50 | COc1cc2c(=O)c(C(=O)c3ccc(C)cc3)cn(CCc3ccccc3)c2cc1OC | Not Active
51 | COc1cc2c(=O)c(COCc3ccc(Cl)cc3)cn(Cc3ccccc3)c2cc1OC | Not Active
52 | O=C(NCc1ccc(Cl)cc1)c1cn(Cc2ccc(Cl)cc2)c2cc(N3CCOCC3)c(F)cc2c1=O | Not Active
53 | CN1CCN(c2cc3c(cc2F)c(=O)c(NC(=O)NCc2ccccc2)cn3Cc2ccccc2)CC1 | Not Active
54 | CN1CCN(c2cc3c(cc2F)c(=O)c(NC(=O)Cc2ccccc2)cn3Cc2ccc(Cl)cc2)CC1 | Not Active
55 | COc1cc2c(=O)c(C(=O)c3ccc(C)cc3)cn(Cc3ccc(Cl)c(Cl)c3)c2cc1OC | Not Active
56 | COc1cc2c(=O)c(S(=O)(=O)CCc3ccc(Cl)cc3)cn(Cc3ccccc3)c2cc1OC | Not Active
57 | COc1cc2c(=O)c(C(=O)c3ccc(C)cc3)cn(CCCc3ccccc3)c2cc1OC | Not Active
58 | CN(Cc1ccc(Cl)cc1)C(=O)c1cn(Cc2ccc(Cl)cc2)c2cc(N3CCOCC3)c(F)cc2c1=O | Not Active
59 | CN1CCN(c2cc3c(cc2F)c(=O)c(NC(=O)Cc2ccc(Cl)cc2)cn3Cc2ccccc2)CC1 | Not Active

System: not listed separately
Assay: Inhibition of Hepatitis C virus 1b BK NS5B Cdelta21 polymerase by scintillation proximity assay
Parameters: species or system Hepatitis C virus (isolate BK)
Settings: not given

Row | Structure (SMILES) | IC50
60 | CN1CCN(c2cc3c(cc2F)c(=O)c(NC(=O)NCc2ccc(Cl)cc2)cn3Cc2ccc(Cl)cc2)CC1 | > 150 µM
61 | COc1cc2c(=O)c(C(=O)c3ccc(C)cc3)cn(Cc3ccc(C(C)C)cc3)c2cc1OC | 1.15 µM
62 | COc1cc2c(=O)c(C(=O)c3ccc(C)cc3)cn(CC3CC3)c2cc1OC | 120 µM
63 | O=C(OCc1ccc(Cl)cc1)c1cn(Cc2ccc(Cl)cc2)c2cc(N3CCNCC3)c(F)cc2c1=O | 0.01 µM
64 | COc1cc2c(=O)c(C(=O)c3ccc(C)cc3)cn(Cc3ccc(N)cc3)c2cc1OC | 140 µM
65 | COc1cc2c(=O)c(C(=O)c3ccc(C)cc3)cn(Cc3ccc(S(N)(=O)=O)cc3)c2cc1OC | 0.85 µM
66 | COc1cc2c(=O)c(C(=O)c3ccc(C)cc3)cn(Cc3ccccc3)c2cc1OC | 170 µM
67 | CCOC(=O)c1cn(Cc2ccc(Cl)cc2)c2cc(OC)c(OC)cc2c1=O | 16 µM
68 | COc1cc2c(=O)c(C(=O)c3ccc(C)cc3)cn(CCc3ccccc3)c2cc1OC | 110 µM
69 | COc1cc2c(=O)c(C(=O)c3ccc(C)cc3)cn(Cc3ccc(Cl)cc3)c2cc1OC | 1.1 µM
70 | COc1cc2c(=O)c(C(=O)c3ccc(C)cc3)cn(Cc3ccc(C(F)(F)F)cc3F)c2cc1OC | 0.41 µM
71 | COc1cc2c(=O)c(C(=O)OCc3cccc(C)c3)cn(Cc3ccc(C(F)(F)F)cc3F)c2cc1OC | 0.06 µM
72 | COc1cc2c(=O)c(C(=O)OCc3ccc(C)cc3)cn(Cc3ccc(C(F)(F)F)cc3F)c2cc1OC | 0.008 µM
73 | COc1cc2c(=O)c(C(=O)c3ccc(C)cc3)cn(Cc3ccc(S(C)(=O)=O)cc3)c2cc1OC | 0.5 µM
74 | COc1cc2c(=O)c(COCc3ccc(Cl)cc3)cn(Cc3ccccc3)c2cc1OC | 100 µM
75 | O=C(NCc1ccc(Cl)cc1)c1cn(Cc2ccc(Cl)cc2)c2cc(N3CCOCC3)c(F)cc2c1=O | 16 µM
76 | COc1cc2c(=O)c(C(=O)OCc3ccccc3C)cn(Cc3ccc(C(F)(F)F)cc3F)c2cc1OC | 0.015 µM
77 | COc1cc2c(=O)c(C(=O)OCc3ccc(Cl)cc3)cn(Cc3ccc(Cl)cc3)c2cc1OC | 0.02 µM
78 | COc1cc2c(=O)c(C(=O)c3ccc(C)cc3)cn(Cc3ccc(C(C)(C)C)cc3)c2cc1OC | 0.68 µM
79 | CN1CCN(c2cc3c(cc2F)c(=O)c(NC(=O)NCc2ccccc2)cn3Cc2ccccc2)CC1 | 26 µM
80 | CN1CCN(c2cc3c(cc2F)c(=O)c(NC(=O)Cc2ccccc2)cn3Cc2ccc(Cl)cc2)CC1 | 4.6 µM
81 | COc1cc2c(=O)c(C(=O)c3ccc(C)cc3)cn(Cc3ccc(Cl)c(Cl)c3)c2cc1OC | 1.1 µM
82 | COc1cc2c(=O)c(S(=O)(=O)CCc3ccc(Cl)cc3)cn(Cc3ccccc3)c2cc1OC | > 150 µM
83 | COc1cc2c(=O)c(C(=O)c3ccc(C)cc3)cn(CC3CCCCC3)c2cc1OC | 9 µM
84 | O=C(OCc1ccc(Cl)cc1)c1cn(Cc2ccc(Cl)cc2)c2cc(N3CCOCC3)c(F)cc2c1=O | 0.02 µM
85 | COc1cc2c(=O)c(C(=O)c3ccc(C)cc3)cn(CCCc3ccccc3)c2cc1OC | 2.2 µM
86 | CN(Cc1ccc(Cl)cc1)C(=O)c1cn(Cc2ccc(Cl)cc2)c2cc(N3CCOCC3)c(F)cc2c1=O | 330 µM
87 | CN1CCN(c2cc3c(cc2F)c(=O)c(NC(=O)Cc2ccc(Cl)cc2)cn3Cc2ccccc2)CC1 | 2 µM
